# rCAG RNA binder: binders of r(CAG) RNA repeats, primary screen, biochemical, fluorescence; r(CAG) RNA repeat, TO-PRO-1 dye displacement fluorescence; inhibition, % at 3 µM; 370,000 tested, 1.3% active; AID 651821, 2012;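 active = inhibition above the plate cutoff, the mean of all test compounds on that plate plus 3 SD, cut at about 35% in these data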;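 note: 0% = DMSO alone and 100% = 100 µM mitoxantrone as full dye displacement; higher means more dye released from RNA so lower well fluorescence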
# MPTP inh: mitochondrial permeability transition pore inhibitors, primary screen, biochemical, isolated mouse mitochondria, absorbance. Ca2+ swelling absorbance, 30 min. inhibition, % at 10 µM. 360,000 tested, 1.4% active. AID 602449, 2012;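 active = inhibition of 50% or more, scaled per plate between neutral and stimulator controls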;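 note: 0% = DMSO wells given calcium and 100% = 1 mM EGTA wells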
# B2AR ag: beta2AR agonists driving receptor internalization, primary screen, cell-based, FAP fluorogen, flow cytometry | Am2.2-beta2AR cells | AID 504454, 2011 | Beta-2 adrenergic receptor (Homo sapiens), P07550 | 340,000 tested, 0.43% active | response, % (test concentration not listed);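 active = response above a set limit, near 3 SD of response in nonfluorescent compounds, cut at about 42% in these data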
# Target sequence (P07550 whole entry, looked up): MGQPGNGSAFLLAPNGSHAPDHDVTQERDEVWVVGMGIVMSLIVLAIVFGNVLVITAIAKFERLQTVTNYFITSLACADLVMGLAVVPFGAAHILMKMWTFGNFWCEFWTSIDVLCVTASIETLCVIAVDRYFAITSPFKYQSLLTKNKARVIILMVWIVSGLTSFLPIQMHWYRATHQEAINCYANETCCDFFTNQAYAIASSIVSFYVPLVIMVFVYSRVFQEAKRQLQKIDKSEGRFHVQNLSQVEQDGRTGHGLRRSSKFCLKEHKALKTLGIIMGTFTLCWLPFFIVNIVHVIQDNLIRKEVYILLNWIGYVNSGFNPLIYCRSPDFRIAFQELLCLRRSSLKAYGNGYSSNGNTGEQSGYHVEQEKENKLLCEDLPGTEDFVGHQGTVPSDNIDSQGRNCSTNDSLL
# T cell HTS: modulators of CD8 T cell-vesicle binding, primary screen, mouse 2C CD8+ T cells, flow cytometry; 330,000 tested, 0.068% active; response (vesicle binding), % at 7 µM; AID 2052, 2009; 2C CD8+ T cell-vesicle binding; active compounds read low;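 active = response, share of CD8 T cells binding vesicles, and their 90th percentile fluorescence all below set limits, cut at about 80% in these data, passing the limit was not always enough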;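 note: values below 100% mean blocked vesicle binding to the CD8+ T cells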
#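 Incubation: binding step 1.5 h, 37 °C, antibody labelling 20 min, ice; system: murine 2C transgenic CD8+ T lymphocytes; technique: cytometric PE anti-B7-1 and Alexa647 anti-CD8 signals after 1% paraformaldehyde fixation; also added: QL9-charged Drosophila Ld/ICAM-1/B7-1 vesicles; control set: naked versus QL9-loaded vesicles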
# Exocytosis inh: LAMP-1 surface exposure blockers, TALL-104 cells – cell-based, flow cytometry, MLPCN library, primary screen; inhibition, % at 10 µM; AID 651702, 2012; TALL-104 LAMP-1 surface exposure; cells stimulated with thapsigargin and PMA; 360,000 tested, 0.66% active;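 active = inhibition above about 55%, limit read from the data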
# V-ATPase pHluor: regulators of yeast V-ATPase proton pumping, primary screen, pHLuorin cytosolic pH fluorescence. S. cerevisiae. response, % at 10 µM. 350,000 tested, 0.37% active. AID 504577, 2011; in the data active = response mostly above about 7.3%, no sharp cut-off; inactive = mostly below about 5.4%; note: actives read high
# Exocytosis CP01: inhibitors of lytic granule exocytosis, confirmation, TALL-104 cells, flow cytometry, Cherry Pick01; 1,500 tested, 11% active; inhibition, % at 10 µM; AID 651954, 2012; LAMP-1 externalization; stimulated with PMA plus thapsigargin; shares compounds with Exocytosis inh; in the data active = inhibition above about 60%;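 note: 0% = stimulated vehicle wells and 100% = unstimulated wells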
# * = called active by the depositor; i = inactive; / = no result given; ! = not confirmed by another sample. Shown are actives, neighbours in structure and some others; about 3.8% of the full set was active somewhere.
SMILES,rCAG RNA binder,MPTP inh,B2AR ag,T cell HTS,Exocytosis inh,V-ATPase pHluor,Exocytosis CP01
CN1CCCN(C(=O)C2CCCN(C(=O)c3ccc4c(c3)NC(=O)CS4)C2)CC1 (stereo not drawn),1,/,/,/,/,/,/
CC(C)(C)n1nnnc1C(c1cccs1)N(Cc1ccccc1)Cc1ccco1 (stereo not drawn),5,0,6,152,78*,3,-12
Oc1c(CN2CCOCC2)cc(-c2ccccc2)cc1CN1CCOCC1,-11,-1,-3,466,2,2,/
Cc1ccc(-c2nc3ncccn3c2NC(=O)Nc2ccc(F)cc2)cc1,5,/,/,/,/,/,/
COc1ccc([C@H]2OC(=O)C[C@H]2C(=O)N2CCCCC2)cc1OC,-1,/,/,/,/,/,/
CCN(CC)CCOC(=O)c1ccc(N/C=C(/C#N)c2nc(-c3ccc(OC)cc3)cs2)cc1,14,-1,31,364,64*,-10,66*
C(=C\c1ccco1)/c1ccc2ccccc2n1,19,4,6,475,59*,1,-5
Cc1cc(C)c(C)c(S(=O)(=O)Nc2cccc(-n3cnnn3)c2)c1C,10,0,2,984,60*,1,-14
CCC(C(=O)NCCc1ccc(C)cc1)n1nc(C)c2c(C)n(-c3ccccc3)nc2c1=O (stereo not drawn),-9,0,-8,670,86*,10,-4
CCN(CC)CCSc1nnc2c3ccccc3n(CCc3ccccc3)c2n1,1,0,2,736,60*,2,-14
COc1ccc(C(=O)Nc2ccc(S(=O)(=O)N3CCCC3)cc2)cc1,3,-1,13,161,8,0,/
COc1ccc(NC(=O)NCCCN2CCc3ccccc3C2)cc1,4,0,-1,126,-3,-1,/
O=c1c2ccccc2ncn1Cc1ccc(Cl)cc1,/,-5,-4,820,0,-2,/
Cc1ccc(NC(=S)N2CCn3cccc3C2c2cccnc2)cc1 (stereo not drawn),2,1,0,300,-1,-2,/
COc1ccc(/C=C2\CC/C(=C\c3ccc(OC)c(OC)c3)C2=O)cc1OC,1,-21,6,114,1,-3,/
CCOC(=O)C1=C(CCc2ccccc2)NC(=O)NC1c1cccc([N+](=O)[O-])c1 (stereo not drawn),2,-1,-2,322,94*,5,-14
CC(CC(=O)Nc1ncc([N+](=O)[O-])s1)c1ccccc1 (stereo not drawn),5,40,10,78,59*,5,-9
CCOC(=O)c1ccc(NC(=S)Nc2ccccc2N)cc1,/,/,/,536,/,/,/
Cc1ccn2cc(-c3ccc(NC(=O)c4ccco4)cc3)nc2c1,-1,-1,-17,286,85*,-2,-4
Cc1c(CC(=O)O)c(=O)oc2c(C)c(OCc3nn[nH]n3)ccc12,-3,1,4,509,2,0,/
O=c1c(O)c(-c2ccccc2)oc2cc(O)cc(O)c12,13,5,-3,248,3,1,/
O=C(CCN1C(=O)c2ccccc2C1=O)Nc1ccc(-c2nc3ccccc3s2)cc1,0,1,4,421,2,-2,/
C=CCNc1nc(NCc2ccc(N(C)C)cc2)c2sc(-c3ccccc3)cc2n1,16,4,/,/,75*,/,93*
CCC[C@@H](/C=C/C(=O)OC(C)(C)C)Sc1ccc(N)cc1,-3,/,/,/,/,/,/
COc1ccc(N(CC(=O)NCCSc2ccccn2)S(=O)(=O)c2ccccc2)c(OC)c1,-3,-1,7,280,65*,4,101*
SMILES,rCAG RNA binder,MPTP inh,B2AR ag,T cell HTS,Exocytosis inh,V-ATPase pHluor,Exocytosis CP01
COc1ccccc1CCNC(=O)Cn1ccc2cc(S(=O)(=O)N3CCC(C)CC3)ccc21,4,0,7,542,60*,0,-13
O=S(=O)(Nc1ccc(Cc2ccncc2)cc1)c1ccc(Cl)c(Cl)c1,5,0,14,658,-6,1,/
O=C(Nc1ccc(F)cc1)c1nc(S(=O)(=O)Cc2ccccc2)ncc1Cl,-2,0,7,132,78*,1,65*
COC(=O)[C@@]12CCCCC3=C1N(CCC3)C(=O)[C@H]2CC(=O)NCc1ccc(OC)c(OC)c1,0,/,/,/,/,/,/
CCCCN(CC)C(=O)CSc1nc2n[nH]c(C)c2c(=N)n1-c1cccc(C)c1,0,6,-7,224,62*,-4,-10
CC(=O)Nc1ccc(S(=O)(=O)NCC2CCN(C(=O)C(=O)c3cc4ccccc4o3)CC2)cc1,5,/,/,/,/,/,/
CCCOc1ccc(Oc2nc(-c3ccncc3)nc3ccccc23)cc1,0,-2,0,309,94*,4,-14
O=C(CSc1nccn(-c2cccc(F)c2)c1=O)Nc1ccc(Cl)cc1F,8,0,-6,328,76*,4,-10
CCOc1ccc(N(CC(=O)NCCc2ccc(C)cc2)S(=O)(=O)c2c(C)noc2C)cc1,-4,-1,-1,225,79*,3,-3
O=S(=O)(c1cc2ccccc2s1)n1c(CN2CCOCC2)nc2ccccc21,0,/,/,/,/,/,/
CCOc1ccccc1N(CC(=O)Nc1cc(OC)ccc1OC)S(=O)(=O)c1ccccc1,2,2,16,234,-1,-3,/
O=C(NC1CC1)c1cccc(Nc2ccc(-c3ccc4c(c3)OCCO4)nn2)c1,3,1,5,470,71*,-1,3
O=C(Nc1cccc(S(=O)(=O)NC2=NCCCCC2)c1)c1cc(-c2ccccc2)nc2ccccc12,5,0,16,466,1,-2,/
CC(=O)C1(C(=O)Nc2cc(C)cc(C)c2)CC(c2ccccn2)=NO1 (stereo not drawn),8,/,/,/,/,/,/
CCOC(=O)c1c(C)oc2c1c(C(c1cccnc1)N1CCOCC1)c(O)c1ccccc12 (stereo not drawn),12,-3,14,150,98*,0,83*
CN1CCN(CCCNC(=O)c2ccc(/C=C3\Sc4ccccc4N(Cc4ccccc4F)C3=O)cc2)CC1,-1,-5,88*,/,66*,0,7
CCCCCCNC(=O)CC(c1ccccc1)c1cc(Br)ccc1O (stereo not drawn),4,4,0,287,66*,0,30
CCc1ccccc1NC(=O)CN(c1ccc(OC)cc1OC)S(=O)(=O)c1ccccc1,-4,0,-3,256,70*,-9,-11
COC(=O)[C@H](CC(C)C)N1Cc2nnn(Cc3ccc(C)cc3)c2-c2cc(F)ccc2S1(=O)=O,1,/,/,/,/,/,/

# Screens (PubChem BioAssay)
